Data: ChEMBL document CHEMBL4033777, “Next-Generation Hypoxic Cell Radiosensitizers: Nitroimidazole Alkylsulfonamides” (J Med Chem, 2018)
Values after ≈ are worked out from the molar mass of the structure shown. Each block holds one molecule with its values, some of them ahead of it.

Columns and labels:
HCT-116 [1] = assay: Cytotoxicity against human HCT116 cells at anoxic IC50 incubated for 1 hr at 21 degC by clonogenic survival assay; conditions: hct-116, 1 h
HCT-116 [2] = assay: (§1) Hypoxia radiosensitization activity in human HCT116 cells assessed as survival ratio by measuring ratio of cell survival with radiation in absence to presence of compound at 0.11 mM preincubated for 1 hr followed by 6 to 29 Gy irradiation measured after 10 days by methylene blue staining-based cell counting method; format: functional
[3] = Tmax in plasma of NIH-III mouse xenografted with human HCT116 cells at 0.60 mmol/kg, iv administered as single dose by HPLC analysis; format: ADME, organism-based; conditions: 0.6 mmol/kg
How it was run: (§2)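 Female NIH-III mice bearing subcutaneous HCT116 tumors (10^6 cells; ~300 mm3) got a single i.v. dose at the MAD or 75% of the MTD. Vehicle was saline with 1% DMSO, or saline with 2 equivalents of NaHCO3 for the phosphates. Plasma and tumor were sampled at multiple times by cardiac puncture and excision, drug was measured by HPLC, and Tmax came from noncompartmental analysis.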

HCT-116 [4] = assay: (§3) In vivo hypoxia radiosensitization activity in human HCT116 cells xenografted in NIH-III mouse assessed as survival ratio by measuring ratio of cell survival with 12.5 Gy radiation in absence to presence of compound at 0.6 mmol/kg, iv pretreated as single dose for 10 mins followed by irradiation measured after 18 hrs by excision assay; format: functional
Mus musculus [5] = assay: Drug level in NIH-III mouse assessed as maximum achievable dose at 10 ml/kg, iv; format: ADME; conditions: in vivo
How it was run: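 Non-tumor-bearing female NIH-III mice (~20 g) received freshly prepared solutions i.v. at 10 mL/kg in 0.9% saline with 1% DMSO, or saline with 2 molar equivalents NaHCO3 for phosphate prodrugs. MAD was the maximum dose that dissolved in the injection volume.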

HCT-116 [6] = assay: Cytotoxicity against human HCT116 cells incubated for 4 hrs under aerobic condition measured after 5 days by sulforhodamine B assay; format: cell-based
How it was run: (§4)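 STR-authenticated, mycoplasma-free HCT116 cells in αMEM + 5% FCS were seeded at 700 cells/well and allowed 2 h to attach. Drug was added from DMSO stocks (<1% DMSO) in serial 3-fold dilutions for 4 h, oxic or anoxic (Pd-catalyst anaerobic chamber, medium pre-equilibrated ≥3 days). After washing, cells regrew for 5 days before SRB staining and IC50 determination.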

HCT-116 [7] = assay: as §1, with “method relative to misonidazole” for “method”; format: functional
[8] = Cmax in tumor of NIH-III mouse xenografted with human HCT116 cells at 0.60 mmol/kg, iv administered as single dose by HPLC analysis; format: ADME, organism-based, Neoplasm; set-up: dose 0.6 mmol/kg, route intravenous; conditions: in vivo
How it was run: (§5)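 Female NIH-III mice bearing subcutaneous HCT116 xenografts (10^6 cells inoculated). At ca. 300 mm3 tumor size, a single i.v. dose was given at the MAD or 75% of the MTD. Vehicle was 0.9% saline with 1% DMSO, or saline with 2 molar equivalents NaHCO3 for phosphate prodrugs. Plasma and tumor were sampled at multiple times by cardiac puncture and excision, assayed by HPLC, and analysed noncompartmentally.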

[9] = Tmax in tumor of NIH-III mouse xenografted with human HCT116 cells at 0.60 mmol/kg, iv administered as single dose by HPLC analysis; format: ADME, organism-based, Neoplasm; conditions: 0.6 mmol/kg
How it was run: as §2

Plasma [10] = assay: Cmax in plasma of NIH-III mouse xenografted with human HCT116 cells at 0.60 mmol/kg, iv administered as single dose by HPLC analysis; format: ADME, organism-based; set-up: dose 0.6 mmol/kg, route intravenous; conditions: in vivo
How it was run: as §5

HCT-116 [11] = assay: as §1, with “with 15 Gy” for “with”, “anoxic IC50” for “0.11 mM”, “15” for “6 to 29”; format: functional
How it was run: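 Anoxic HCT116 cells were seeded at 10^5/well and treated at the anoxic IC50 concentration for 1 h at room temperature. They were irradiated with 15 Gy (60Co, ~2 Gy/min) in a sealed steel box, then plated clonogenically. Colonies of >50 cells were counted […]. SR15 = survival with radiation / survival with drug + radiation.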

HCT-116 [12] = assay: as §1, with “9.8” for “0.11”, “method relative to misonidazole” for “method”; format: functional
Mus musculus [13] = assay: Toxicity in NIH-III mouse xenografted with human HCT116 cells assessed as change in body weight with 12.5 Gy radiation at 0.93 mmol/kg, iv administered as single dose; conditions: in vivo
[14] = Solubility of the compound in alphaMEM containing 5% FCS and 1% DMSO by HPLC analysis; format: physicochemical
How it was run: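 Saturated drug solutions were incubated at 37 °C in αMEM with 5% FCS and 1% DMSO. Dissolved drug was quantified by HPLC.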

Plasma [15] = assay: Cmax in plasma of NIH-III mouse xenografted with human HCT116 cells at 1.24 mmol/kg, iv administered as single dose by HPLC analysis; format: ADME, organism-based; set-up: dose 1.24 mmol/kg, route intravenous; conditions: in vivo
How it was run: as §5

HCT-116 [16] = assay: (§6) Hypoxia radiosensitization activity in human HCT116 cells assessed as sensitizer enhancement ratio by measuring ratio of radiation dose for 1% survival in absence to presence of compound at 9.8 mM preincubated for 1 hr followed by irradiation measured after 10 days by methylene blue staining-based cell counting method relative to misonidazole; format: functional
HCT-116 [17] = assay: Cytotoxicity against human HCT116 cells incubated for 4 hrs under anaerobic condition measured after 5 days by sulforhodamine B assay; format: functional, cell-based
How it was run: as §4

HCT-116 [18] = assay: as §6, with “method” for “method relative to misonidazole”; format: functional
[19] = Cmax in tumor of NIH-III mouse xenografted with human HCT116 cells at 1.24 mmol/kg, iv administered as single dose by HPLC analysis; format: ADME, organism-based, Neoplasm; set-up: dose 1.24 mmol/kg, route intravenous; conditions: in vivo
How it was run: as §5

HCT-116 [20] = assay: Hypoxic cytotoxicity ratio of IC50 for human HCT116 cells under oxic condition to IC50 for human HCT116 cells under anoxic condition
How it was run: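 HCT116 cells, 700 per well and attached 2 h, got a 4 h exposure to 3-fold serial dilutions (<1% DMSO) under air or in a Pd-catalyst anaerobic chamber with pre-equilibrated medium. Cells were washed, regrown 5 days, and stained with sulforhodamine B to give IC50. HCR = oxic IC50 / anoxic IC50.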

[21] = Electrophilicity of the compound in pH 7 phosphate buffer assessed as one-electron reduction potential
How it was run: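 The one-electron reduction potential was set by pulse radiolysis equilibria at pH 7.0 (2.5 mM phosphate), established within 20 µs against benzylviologen, methylviologen or triquat. ΔE came from equilibrium constants via the Nernst equation, at three concentration ratios and 22 ± 2 °C.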

[22] = Toxicity in NIH-III mouse at 10 ml/kg, iv; conditions: in vivo
How it was run: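 MTD was the highest dose without drug-related deaths, >15% body-weight loss or severe morbidity. MAD was the maximum dose soluble in the injection volume. Vehicle was 0.9% saline with 1% DMSO, or for phosphate prodrugs saline with 2 molar equivalents of NaHCO3.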

[23] = Tmax in plasma of NIH-III mouse xenografted with human HCT116 cells at 1.24 mmol/kg, iv administered as single dose by HPLC analysis; format: ADME, organism-based
How it was run: as §2

[24] = Tmax in tumor of NIH-III mouse xenografted with human HCT116 cells at 1.24 mmol/kg, iv administered as single dose by HPLC analysis; format: ADME, organism-based, Neoplasm; conditions: 0.93 mmol/kg, in the assay text read “0.93 mmol/kg” for “1.24 mmol/kg”
How it was run: as §2

HCT-116 [25] = assay: as §3, with “1.24” for “0.6”; format: functional
HCT-116 [26] = assay: as §1, with “9.8” for “0.11”; format: functional
HCT-116 [27] = assay: as §1, with “0.03” for “0.11”, “method relative to misonidazole” for “method”; format: functional
HCT-116 [28] = assay: as §1, with “0.03” for “0.11”; format: functional
HCT-116 [29] = assay: Cytotoxicity against human HCT116 cells at anoxic IC50 incubated for 1 hr at 21 degC by sulforhodamine B assay; format: cell-based; conditions: hct-116, 1 h
HCT-116 [30] = assay: as §6, with “0.03” for “9.8”; format: functional
HCT-116 [31] = assay: as §6, with “0.03” for “9.8”, “method” for “method relative to misonidazole”; format: functional
HCT-116 [32] = assay: as §3, with “1.12” for “0.6”; format: functional
Plasma [33] = assay: Cmax in plasma of NIH-III mouse xenografted with human HCT116 cells at 1.12 mmol/kg, iv administered as single dose by HPLC analysis; format: ADME, organism-based; set-up: dose 1.12 mmol/kg, route intravenous; conditions: in vivo
How it was run: as §5

[34] = Cmax in tumor of NIH-III mouse xenografted with human HCT116 cells at 1.12 mmol/kg, iv administered as single dose by HPLC analysis; format: ADME, organism-based, Neoplasm; set-up: dose 1.12 mmol/kg, route intravenous; conditions: in vivo
How it was run: as §5

HCT-116 [35] = assay: as §6, with “0.4” for “9.8”, “method” for “method relative to misonidazole”; format: functional
[36] = Tmax in plasma of NIH-III mouse xenografted with human HCT116 cells at 1.12 mmol/kg, iv administered as single dose by HPLC analysis; format: ADME, organism-based
How it was run: as §2

HCT-116 [37] = assay: as §1, with “0.4” for “0.11”; format: functional
[38] = Tmax in tumor of NIH-III mouse xenografted with human HCT116 cells at 1.12 mmol/kg, iv administered as single dose by HPLC analysis; format: ADME, organism-based, Neoplasm
How it was run: as §2

HCT-116 [39] = assay: as §1, with “0.4” for “0.11”, “method relative to misonidazole” for “method”; format: functional
HCT-116 [40] = assay: as §6, with “0.4” for “9.8”; format: functional

SMILES: O=[N+]([O-])c1nccn1CS(=O)(=O)NCCO
Activity (HCT-116 [1]): Non-Toxic
Ratio (HCT-116 [2]): 1.8
Tmax [3]: 5 min
Ratio (HCT-116 [4]): 2.4
Drug uptake (Mus musculus [5]): 0.6 mmol/kg
IC50 (HCT-116 [6]): 380 to 4800 µM
fold change (FC) (HCT-116 [7]): 0.47
Cmax [8]: 94 µM
Tmax [9]: 10 min
Cmax (Plasma [10]): 570 µM

SMILES: O=[N+]([O-])c1cncn1CCN1CCOCC1 [NIMORAZOLE]
Activity (HCT-116 [1]): Non-Toxic
Ratio (HCT-116 [11]): 37
fold change (FC) (HCT-116 [12]): 7.28
Activity (Mus musculus [13]): Non-Toxic
solubility [14]: > 100 mM
Cmax (Plasma [15]): 1210 µM
fold change (FC) (HCT-116 [16]): 1.27
IC50 (HCT-116 [17]): 9800 µM
Ratio (HCT-116 [18]): 1.8
Cmax [19]: 91 µM
Ratio IC50 (HCT-116 [20]): 0.8
Activity [21]: -457 mV
MTD [22]: 1240 µmol/kg
Tmax [23]: 5 min
Tmax [24]: 10 min
Ratio (HCT-116 [25]): 4
Ratio (HCT-116 [26]): 44.9

solubility [14]: 1.08 mM (≈ 0.298 mg/mL)
SMILES: O=[N+]([O-])c1nccn1CS(=O)(=O)N1CCOCC1
Ratio (HCT-116 [11]): 3.8
fold change (FC) (HCT-116 [27]): 0.58
Ratio (HCT-116 [28]): 2
IC50 (HCT-116 [6]): 380 to 4800 µM
Activity (HCT-116 [29]): Non-Toxic
IC50 (HCT-116 [17]): 30 µM
Ratio IC50 (HCT-116 [20]): 11
fold change (FC) (HCT-116 [30]): 0.87
Ratio (HCT-116 [31]): 1.11

SMILES: O=[N+]([O-])c1nccn1CCS(=O)(=O)NCCN1CCOCC1
Activity (HCT-116 [1]): Non-Toxic
Ratio (HCT-116 [11]): 6
Ratio (HCT-116 [32]): 2
solubility [14]: > 163 mM
Cmax (Plasma [33]): 1040 µM
Cmax [34]: 410 µM
Drug uptake (Mus musculus [5]): 1.12 mmol/kg
Ratio (HCT-116 [35]): 1.357
Tmax [36]: 5 min
IC50 (HCT-116 [6]): 380 to 4800 µM
Ratio (HCT-116 [37]): 5
Tmax [38]: 10 min
IC50 (HCT-116 [17]): 400 µM
Ratio IC50 (HCT-116 [20]): 10
fold change (FC) (HCT-116 [39]): 0.57
fold change (FC) (HCT-116 [40]): 0.92
